High-throughput results (PubChem BioAssay)
An excerpt weighted towards active compounds, which were near 1.5% of everything screened.
Jurkat NFkB inh = inhibitors of the PMA/ionomycin-induced NF-kB reporter in Jurkat cells; PMA/ionomycin-induced NF-kB luciferase reporter, luminescence; inhibition, % at 4 µM; 0.53% of 330,000 active; in the data active = inhibition above about 50%
NR2E3 ag-1 = human photoreceptor-specific nuclear receptor agonism; Q9Y5X4; inhibition of corepressor binding, % at 3.98 µM; 0.35% of 360,000 active; AID 602229; CHO-S Gal4-NCOR/VP16-NR2E3 two-hybrid, luciferase;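 active = inhibition above the mean of all tested compounds plus 3 SD, cut at about 70% in these data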;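 note: higher means lower luciferase signal from less NR2E3 corepressor binding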
Target sequence (Q9Y5X4 whole entry, looked up, the tested form may be a part): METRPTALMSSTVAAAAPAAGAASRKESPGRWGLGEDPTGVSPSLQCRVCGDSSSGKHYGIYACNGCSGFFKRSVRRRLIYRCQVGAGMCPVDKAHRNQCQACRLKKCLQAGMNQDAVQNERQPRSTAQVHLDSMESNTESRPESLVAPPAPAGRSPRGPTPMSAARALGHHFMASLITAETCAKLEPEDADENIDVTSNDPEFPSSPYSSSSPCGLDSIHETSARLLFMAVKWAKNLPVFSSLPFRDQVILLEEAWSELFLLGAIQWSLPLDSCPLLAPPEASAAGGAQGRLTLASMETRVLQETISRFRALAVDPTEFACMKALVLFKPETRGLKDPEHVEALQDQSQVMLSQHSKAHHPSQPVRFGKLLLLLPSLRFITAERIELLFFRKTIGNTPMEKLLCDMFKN
JMJD2C inh = human JMJD2C demethylase inhibition; Q9H3R0; GST-JMJD2C(1-420) H3K9me3 demethylation, DELFIA europium; inhibition, % at 2.35 µM; 0.069% of 330,000 active; AID 2099;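 active = more than half of a compound's replicate wells show inhibition beyond 50%, single wells judged on their own value; inconclusive = some, but no more than half, of replicates pass 50% inhibition; inactive = no replicate passes 50% inhibition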;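 note: signal counts dimethyl H3K9 product captured on neutravidin plate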
NR2E3 ag-2 = activates human photoreceptor nuclear receptor NR2E3; inhibition of corepressor binding, % at 4.78 µM; 0.12% of 320,000 active; Q9Y5X4; GST-NR2E3/biotin-RetCOR TR-FRET, 1536-well; AID 2300;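 active = percent inhibition above the cutoff of mean plus 3 SD of all tested compounds, set per screening campaign, cut at about 20% in these data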
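Material – GST-tagged NR2E3 plus biotinylated RetCOR corepressor · Quantity – NR2E3 fusion 1.35 nM · Times – 5 h incubation at 4 °C · Medium – pH 7.5 Tris-based buffer · Technique – TR-FRET, Eu(K)-anti-GST donor, streptavidin-D2 acceptor, ex 340, em 617/671 nm · Benchmarks – high control biotin, low control 0.6% DMSO · Format – 1536-well plates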
GalR3 antag = blocks the human galanin receptor 3; O60755; AID 651719; 0.44% of 360,000 active; HEK293 GalR3-CNG cAMP membrane potential fluorescence; galR3 body fused to GalR1 C-terminus; inhibition, % at 3 µM;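 active = inhibition above the screen-wide average plus 3 SD, cut at about 13% in these data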;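 note: forskolin and galanin both at EC90 stimulate the cells; cAMP rise reported by CNG channel membrane potential dye signal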
Target sequence (O60755 1-299 limits assumed): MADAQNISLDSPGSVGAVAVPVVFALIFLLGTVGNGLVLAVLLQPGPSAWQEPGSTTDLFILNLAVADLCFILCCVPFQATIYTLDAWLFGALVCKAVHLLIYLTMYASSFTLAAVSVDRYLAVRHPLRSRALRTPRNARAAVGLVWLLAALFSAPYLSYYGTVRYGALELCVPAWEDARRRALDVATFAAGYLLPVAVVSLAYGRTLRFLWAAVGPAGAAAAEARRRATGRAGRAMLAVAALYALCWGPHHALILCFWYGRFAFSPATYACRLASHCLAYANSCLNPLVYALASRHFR
697 NFkB inh = inhibitors of the PMA/ionomycin-induced NF-kB reporter in 697 B cells. 697 B-cell NF-kB luciferase reporter, 16 h. 0.33% of 330,000 active. inhibition, % at 4 µM. AID 435022; in the data active = inhibition above about 35%
697 NFkB conf = lowers PMA/ionomycin-induced NF-kB signal in 697 B cells | shares compounds with 697 NFkB inh | 697 B-cell NF-kB luciferase, 16 h | inhibition, % at 4 µM | 35% of 2,000 active; in the data active = inhibition mostly above about 28%, no sharp cut-off; inactive = mostly below about 22%
Of the large screens only hits and unclear results are named; the others gave an inactive call (follow-up assays come after a bar, where shown).

Cc1noc(C)c1COc1ccc(C(=O)OCC(=O)Nc2cccc(S(=O)(=O)N3CCOCC3)c2)cc1	697 NFkB inh 38.8 | 697 NFkB conf inactive
CC(=O)c1c(C)[nH]c(C(=O)N2CCc3ccccc3C2)c1C	697 NFkB inh 41.8 | 697 NFkB conf inactive
Cn1c(C(=O)NCc2ccc3c(c2)OCO3)cc2sccc21	none
C(=N\Nc1nc2ccccc2s1)/c1cccs1	none | 697 NFkB conf inactive
Cc1ccc(OCCn2cc(C(=S)N3CCCC3)c3ccccc32)cc1C	none | 697 NFkB conf inactive
NC1=NC(c2cccc(Cl)c2)N(CCc2ccc(F)cc2)C(N)=N1 (stereo not drawn)	none
CCc1ccc(OCc2nc(-c3ccccn3)no2)c(Br)c1	none | 697 NFkB conf inactive
COc1ccc(S(=O)(=O)N2CCOCC2)cc1NC(=O)CSc1cccc[n+]1[O-]	none
COc1ccccc1NC(=O)N1CCN(c2ccc3nncn3n2)CC1	none
CC1CCCN(S(=O)(=O)c2ccc3c(c2)OCCO3)C1 (stereo not drawn)	none (no result: Jurkat NFkB inh, JMJD2C inh, NR2E3 ag-2, 697 NFkB inh)
Cc1c(CCC(=O)NCCCn2ccnc2)c(=O)oc2c(C)c3oc4c(c3cc12)CCCC4	697 NFkB inh 38.1 (no result: GalR3 antag) | 697 NFkB conf 22.6
CCOC(=O)C1=C(N)n2c(s/c(=C\c3ccncc3)c2=O)=C(C(=O)OCC)C1c1ccncc1 (stereo not drawn)	none
O=C(NCCC1CCCCN1S(=O)(=O)c1ccccc1)C(=O)NC1CC1 (stereo not drawn)	none
Cc1ccc(C)c(NC(=O)COC(=O)COc2cccc3c2OC(C)(C)C3)c1	none
O=C(NCCCN1CCOCC1)c1cc(-c2ccc(Br)cc2)on1	697 NFkB inh 63.1 | 697 NFkB conf 38.3
Cc1nn(C(C)(C)C)c(OC(=O)c2ccc(Br)o2)c1Sc1ccccc1	697 NFkB inh 36.3 | 697 NFkB conf 31.1
CCN(CC)c1ccc(/C=N/N=C(c2ccccc2)c2ccccc2)c(O)c1	697 NFkB inh 35.4 | 697 NFkB conf 26.6
CC(=O)/C(C#N)=C1\NC(=O)C(Cc2ccc(C)c(C)c2)S1 (stereo not drawn)	none | 697 NFkB conf inactive
COc1ccc(NC(=S)c2ccc3ccccc3n2)cc1	none (no result: GalR3 antag)
c1ccc(-c2noc(-c3ccncc3)n2)nc1	none
COc1ccc(C2C3=C(CCCC3=O)Nc3nc(-c4cc(OC)c(OC)c(OC)c4)nn32)cc1OC (stereo not drawn)	697 NFkB inh 37.9 | 697 NFkB conf inactive
CCOC(=O)C1CSCCS(=O)(=O)N1Cc1ccccc1C (stereo not drawn)	none (no result: Jurkat NFkB inh, NR2E3 ag-1, JMJD2C inh, NR2E3 ag-2, 697 NFkB inh)
N=c1ccn2c(n1)O[C@H]1[C@H](O)[C@@H](CO)O[C@H]12	697 NFkB inh 52.0 (no result: NR2E3 ag-2) | 697 NFkB conf 44.8
COc1ccc(C2C(C#N)=C(C)NC3=C2C(=O)c2ccccc23)cc1 (stereo not drawn)	none
CCN(CC)CCNC(=O)c1cc2cc(Br)ccc2s1	none
COc1cc(OC)c(/C=N/NC(N)=S)cc1Br	697 NFkB inh 55.2 | 697 NFkB conf 18.0
c1cc(C2OCCO2)cs1	none (no result: Jurkat NFkB inh, JMJD2C inh, NR2E3 ag-2, 697 NFkB inh)
COc1ccc(-n2nnnc2SCC(=O)Nc2c(C)n[nH]c2C)cc1	none (no result: NR2E3 ag-2)
CC(=O)Nc1cc(C(=O)N2CCCC2)ccc1Sc1ccc(C)cc1	697 NFkB inh 37.8 | 697 NFkB conf inactive
C=CC[C@]12C[C@@H](OC)C(=O)C=C1O[C@@H](c1ccc(OC)c(OC)c1)[C@H]2C	none
Cc1ccc(-c2n[nH]c(=S)n2-c2ccccc2)cc1	none
Cc1ccc2c(c1)C=CC(C#N)N2C(=O)Oc1ccccc1 (stereo not drawn)	none (no result: Jurkat NFkB inh, JMJD2C inh, NR2E3 ag-2, 697 NFkB inh)
CCCN1C(=O)/C(=C/c2c(N3CCNC(=O)C3CC(=O)OCC)nc3c(C)cccn3c2=O)SC1=S (stereo not drawn)	697 NFkB inh 36.7 (no result: GalR3 antag) | 697 NFkB conf 36.3
O=C(COC(=O)C1CCN(S(=O)(=O)c2ccc3c(c2)OCCO3)CC1)NC1CCCCC1	697 NFkB inh 35.6 | 697 NFkB conf inactive
COC(=O)C(=Cc1ccc(OCc2ccc([N+](=O)[O-])cc2)c(OC)c1)C(=O)OC	none
C=CCN1C(=O)c2n[nH]c(C(C)C)c2C1c1ccc(C)cc1 (stereo not drawn)	none (no result: Jurkat NFkB inh, NR2E3 ag-1, JMJD2C inh, NR2E3 ag-2, 697 NFkB inh)
CCN(CC(=O)NCc1cccs1)C(=O)COc1cccc(C(F)(F)F)c1	none
O=C(CCl)Nc1ccccc1Sc1ccccc1	697 NFkB inh 41.0 | 697 NFkB conf 34.1
COc1ccc(OC)c(S(=O)(=O)Nc2ccc(-c3ccc4nnc(C)n4n3)cc2)c1	697 NFkB inh 50.2 | 697 NFkB conf 39.0
CCCCn1c2c(c(=N)c3ccccc31)CCC2	697 NFkB inh 44.3 | 697 NFkB conf 46.4
COc1ccccc1CNC(=O)COc1ccc(S(=O)(=O)N2CCCC2)cc1	none
CN(C)c1ccc(S(=O)(=O)N2CCCCC2)cc1NC(=O)CN1C(=O)NC2(CCCC2)C1=O	none
COc1ccc(C(=O)Nc2ccc3ccccc3n2)c(OC)c1OC	none | 697 NFkB conf inactive
Cc1cc(C)cc(NC(=O)/C(C#N)=C/c2cn(CC(=O)NCc3ccco3)c3ccccc23)c1	697 NFkB inh 41.0 | 697 NFkB conf inactive
NC(=O)c1c(NC(=O)c2ccncc2)sc2c1CCCCCC2	none
CCOc1cnn(-c2cc(Oc3ccc(C)cc3)ncn2)c(=O)c1Cl	none
Cc1ccc(C(=O)Nc2ccc3c(c2)OCCO3)cc1	none (no result: NR2E3 ag-2)
O=C(O)c1ccc(N/N=C/c2cccc(C(F)(F)F)c2)cc1	none | 697 NFkB conf inactive
COc1ccccc1NC(=O)COC(=O)c1c[nH]c(=O)[nH]c1=O	none
CC(=O)c1cc(F)ccc1OCC(=O)N1CCN(c2ccc(F)cc2)CC1	697 NFkB inh 36.1 (no result: JMJD2C inh) | 697 NFkB conf inactive
Cc1cc(OC(=O)c2ccccc2Cl)cc(=O)n1C	697 NFkB inh 39.1 | 697 NFkB conf 47.5
CN(C)CCCN=Cc1c(-c2ccccc2)[nH]n(-c2nc3ccccc3s2)c1=O	697 NFkB inh 42.0 | 697 NFkB conf 43.8
Cc1ccccc1C(=O)Nc1ccc2c(c1)CCCN2C(=O)c1cccs1	none | 697 NFkB conf inactive
CC(NC(=O)c1cc(S(=O)(=O)N2CCCC2)ccc1Cl)c1ccccn1 (stereo not drawn)	none
Cc1cc2ncc(-c3cccs3)nc2cc1C	none (no result: NR2E3 ag-2) | 697 NFkB conf inactive
O=c1cc(-c2ccccc2Cl)oc2ccc([N+](=O)[O-])c(O)c12	none
CC(=O)C1=NN(c2ccccc2)C(c2cccs2)N1c1ccc(N(C)C)cc1 (stereo not drawn)	697 NFkB inh 68.7 | 697 NFkB conf 38.5
COC(=O)c1cc2ccc(OC)cc2c2cc(OC)c(OC)cc12	none (no result: NR2E3 ag-2)
COC(=O)c1ccc(C(=O)NC2CCSc3ccccc32)cc1 (stereo not drawn)	none
